Assay results published in ChEMBL document CHEMBL3112425, “Design, synthesis, and structure-activity relationship studies of a potent PACE4 inhibitor” (J Med Chem, 2014).
Square brackets hold non-standard residues; d marks the D form. Peptide text beside a SMILES is read from it. * marks the point of attachment. NH(4-amidinobenzyl) = N=C(N)c1ccc(CN*)cc1; Nle = CCCC[C@H](N)C(=O)O

Assays:
LNCaP [1] = assay: Cytotoxicity against human LNCAP cells up to 350 uM after 72 hrs by MTT assay; type: functional
In short: (§1)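 Prostate cancer cells were kept in RPMI 1640 at 37 °C, 5% CO2, with 5% FBS for DU145 and 10% FBS for LNCaP and PC3. After 24 h, medium was changed and peptides added at various concentrations, up to 350 μM. Viability was read by MTT after 72 h treatment. IC50 from dose–response curves, triplicate, mean ± SEM.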

PC-3 [2] = assay: Cytotoxicity against human PC3 cells up to 350 uM after 72 hrs by MTT assay; type: functional; in short: as §1
Furin = Furin (Homo sapiens, UniProt P09958); assay: Inhibition of human recombinant furin expressed in drosophila schneider 2 cells using pyroGlu-Arg-Thr-Lys-Arg-AMC as substrate after 1 hr
Chain of Furin (P09958 whole entry): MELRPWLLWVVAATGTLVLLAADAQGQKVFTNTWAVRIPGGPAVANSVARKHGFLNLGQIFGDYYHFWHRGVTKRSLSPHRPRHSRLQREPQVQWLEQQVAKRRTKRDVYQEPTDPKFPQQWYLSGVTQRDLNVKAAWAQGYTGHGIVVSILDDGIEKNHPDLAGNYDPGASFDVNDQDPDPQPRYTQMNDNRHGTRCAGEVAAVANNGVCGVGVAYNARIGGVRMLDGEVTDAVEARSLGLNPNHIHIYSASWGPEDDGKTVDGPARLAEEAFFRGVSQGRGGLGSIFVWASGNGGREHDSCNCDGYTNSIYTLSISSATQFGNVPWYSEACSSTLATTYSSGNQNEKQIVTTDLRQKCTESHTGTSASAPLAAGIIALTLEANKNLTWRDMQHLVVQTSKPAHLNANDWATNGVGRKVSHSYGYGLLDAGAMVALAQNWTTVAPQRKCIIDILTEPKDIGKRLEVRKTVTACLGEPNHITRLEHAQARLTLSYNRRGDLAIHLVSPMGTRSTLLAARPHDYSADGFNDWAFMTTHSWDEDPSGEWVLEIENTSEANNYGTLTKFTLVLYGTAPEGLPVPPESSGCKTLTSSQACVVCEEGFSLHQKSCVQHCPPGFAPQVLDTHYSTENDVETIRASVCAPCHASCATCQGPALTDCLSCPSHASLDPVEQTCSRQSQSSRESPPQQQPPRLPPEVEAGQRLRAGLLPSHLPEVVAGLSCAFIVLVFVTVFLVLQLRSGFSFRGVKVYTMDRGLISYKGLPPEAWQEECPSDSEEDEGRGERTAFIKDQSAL
In short: (§2)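 Human enzymes were expressed in Drosophila S2 cells and purified. Fluorogenic pyroGlu-RTKR-AMC was used at fixed concentration with varied inhibitor, 37 °C over 1 h. Buffers: furin, 100 mM Hepes pH 7.5, 1 mM CaCl2, 1 mM β-mercaptoethanol, 1.8 mg/mL BSA; PACE4 and PC7, 20 mM Bis-Tris pH 6.5, 1 mM CaCl2, 1.8 mg/mL BSA; PC2, same buffer at pH 5.7. Ki from IC50 (Cheng–Prusoff), or apparent Ki (Morrison) for tight binders. Triplicate, mean ± SD.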

[3] = Acute toxicity in human DU145 cells assessed as cell death/lysis at 100 uM after 4 hrs by LDH assay; type: cell-based, DU-145; conditions: read-out: INH
In short: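 DU145 cells (RPMI 1640, 5% FBS, 37 °C, 5% CO2) plated; 24 h later peptides added at 100 μM. After 4 h, release of lactate dehydrogenase into the medium was quantified enzymatically with a commercial LDH cytotoxicity kit as the measure of acute membrane damage/lysis.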

[4] = target: T1, Proprotein convertase subtilisin/kexin type 6 (Homo sapiens, UniProt P29122); assay: Inhibition of human recombinant PACE4 expressed in drosophila schneider 2 cells using pyroGlu-Arg-Thr-Lys-Arg-AMC as substrate after 1 hr; in short: as §2
T1 sequence (P29122 whole entry): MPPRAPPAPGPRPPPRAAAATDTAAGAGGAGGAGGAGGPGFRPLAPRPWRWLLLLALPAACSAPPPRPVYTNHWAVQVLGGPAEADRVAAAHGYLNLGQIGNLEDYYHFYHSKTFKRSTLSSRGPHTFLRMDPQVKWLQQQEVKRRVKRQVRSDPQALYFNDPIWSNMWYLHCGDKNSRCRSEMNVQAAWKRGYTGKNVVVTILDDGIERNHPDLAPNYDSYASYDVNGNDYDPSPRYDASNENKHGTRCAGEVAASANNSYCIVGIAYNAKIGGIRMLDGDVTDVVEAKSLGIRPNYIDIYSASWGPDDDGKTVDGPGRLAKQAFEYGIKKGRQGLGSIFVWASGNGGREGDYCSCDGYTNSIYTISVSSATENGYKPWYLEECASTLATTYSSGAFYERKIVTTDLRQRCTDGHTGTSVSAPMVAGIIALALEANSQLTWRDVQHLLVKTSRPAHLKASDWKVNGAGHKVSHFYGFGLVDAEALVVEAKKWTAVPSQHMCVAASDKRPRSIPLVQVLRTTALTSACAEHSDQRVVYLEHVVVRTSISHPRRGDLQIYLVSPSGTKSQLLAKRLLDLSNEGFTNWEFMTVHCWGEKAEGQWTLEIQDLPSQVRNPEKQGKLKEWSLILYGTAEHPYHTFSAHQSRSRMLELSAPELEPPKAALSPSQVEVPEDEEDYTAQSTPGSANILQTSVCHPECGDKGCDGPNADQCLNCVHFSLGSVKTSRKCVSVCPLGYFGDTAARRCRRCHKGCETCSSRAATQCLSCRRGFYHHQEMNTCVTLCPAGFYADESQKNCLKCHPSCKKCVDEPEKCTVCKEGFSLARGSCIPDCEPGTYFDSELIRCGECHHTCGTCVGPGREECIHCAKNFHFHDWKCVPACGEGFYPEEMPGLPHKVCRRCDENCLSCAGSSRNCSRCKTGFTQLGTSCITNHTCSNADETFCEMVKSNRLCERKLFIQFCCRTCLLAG

DU-145 [5] = assay: Cytotoxicity against human DU145 cells up to 350 uM after 72 hrs by MTT assay; type: functional; in short: as §1
[6] = Half life in CD-1 mouse plasma at 0.5 ug/uL by RP-HPLC analysis; type: ADME, cell-free
In short: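 Peptides at 0.5 μg/μL were incubated at 37 °C in heparinized plasma pooled from mixed-sex CD1 mice. At each time point the reaction was stopped with 1 M guanidinium-HCl, then acetonitrile, and proteins were spun out. Supernatant peptide AUC (RP-HPLC) was compared with non-incubated samples. Half-life came from a one-phase decay fit. Run ≥3 times, duplicate per time point.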

[7] = target: T2, Neuroendocrine convertase 2 (Homo sapiens, UniProt P16519); assay: Inhibition of human PC2 expressed in drosophila schneider 2 cells using pyroGlu-Arg-Thr-Lys-Arg-AMC as substrate after 1 hr; in short: as §2
T2 sequence (P16519 whole entry): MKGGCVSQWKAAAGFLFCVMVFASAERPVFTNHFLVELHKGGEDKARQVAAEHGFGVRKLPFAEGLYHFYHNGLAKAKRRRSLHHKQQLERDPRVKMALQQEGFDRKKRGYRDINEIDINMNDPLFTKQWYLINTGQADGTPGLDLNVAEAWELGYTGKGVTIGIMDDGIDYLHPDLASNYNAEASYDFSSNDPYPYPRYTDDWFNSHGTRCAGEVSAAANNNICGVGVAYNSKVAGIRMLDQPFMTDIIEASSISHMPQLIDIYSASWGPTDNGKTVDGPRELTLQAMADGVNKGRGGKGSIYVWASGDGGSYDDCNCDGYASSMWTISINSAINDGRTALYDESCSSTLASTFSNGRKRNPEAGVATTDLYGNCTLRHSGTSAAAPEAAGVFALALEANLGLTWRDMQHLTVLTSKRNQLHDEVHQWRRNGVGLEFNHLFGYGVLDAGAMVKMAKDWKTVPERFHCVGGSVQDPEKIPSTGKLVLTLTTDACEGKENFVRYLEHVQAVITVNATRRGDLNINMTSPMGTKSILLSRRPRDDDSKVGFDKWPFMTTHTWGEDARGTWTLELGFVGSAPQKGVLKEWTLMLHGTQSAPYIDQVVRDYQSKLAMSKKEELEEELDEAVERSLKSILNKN

Plasma = assay: Drug degradation in CD-1 mouse plasma at 0.5 ug/uL after 30 mins by MALDI-TOF MS analysis; type: ADME, cell-free; conditions: 0.5 h
In short: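 For fragment mapping, 100 μg peptide was incubated in murine plasma at 37 °C. At each time point, plasma samples were quenched with 3% TFA. Proteins were precipitated with 2 volumes acetonitrile and centrifuged at 17 000g. Supernatants were analyzed by MALDI-TOF MS for C-terminally truncated fragments.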

[8] = target: T3, Proprotein convertase subtilisin/kexin type 7 (Homo sapiens, UniProt Q16549); assay: Inhibition of human PC7 expressed in drosophila schneider 2 cells using pyroGlu-Arg-Thr-Lys-Arg-AMC as substrate after 1 hr; in short: as §2
T3 sequence (Q16549 whole entry): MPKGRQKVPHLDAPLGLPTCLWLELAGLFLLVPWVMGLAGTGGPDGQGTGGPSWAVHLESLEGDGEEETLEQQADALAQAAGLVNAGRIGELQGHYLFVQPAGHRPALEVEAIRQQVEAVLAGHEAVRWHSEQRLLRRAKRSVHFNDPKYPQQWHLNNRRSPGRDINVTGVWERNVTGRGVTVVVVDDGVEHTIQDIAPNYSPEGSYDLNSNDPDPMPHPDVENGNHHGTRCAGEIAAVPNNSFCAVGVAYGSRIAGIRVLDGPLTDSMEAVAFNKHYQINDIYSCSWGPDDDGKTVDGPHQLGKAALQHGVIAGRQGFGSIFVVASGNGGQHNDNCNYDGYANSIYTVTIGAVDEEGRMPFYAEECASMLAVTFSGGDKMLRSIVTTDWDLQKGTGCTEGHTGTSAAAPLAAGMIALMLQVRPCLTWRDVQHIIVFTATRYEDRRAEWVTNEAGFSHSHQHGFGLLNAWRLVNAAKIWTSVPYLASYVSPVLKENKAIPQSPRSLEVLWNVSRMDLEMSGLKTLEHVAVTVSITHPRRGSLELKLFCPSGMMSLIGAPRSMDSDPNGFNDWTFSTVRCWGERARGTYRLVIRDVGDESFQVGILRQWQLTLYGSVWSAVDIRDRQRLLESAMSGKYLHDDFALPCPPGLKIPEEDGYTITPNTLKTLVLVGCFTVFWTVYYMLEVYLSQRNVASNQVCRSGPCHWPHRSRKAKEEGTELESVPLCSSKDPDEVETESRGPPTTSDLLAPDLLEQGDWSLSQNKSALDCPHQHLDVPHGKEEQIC

PC-3 [9] = assay: Cytotoxicity against human PC3 cells after 72 hrs by MTT assay; type: functional, cell-based; conditions: PC-3, 72 h; in short: as §1
LNCaP [10] = assay: Cytotoxicity against human LNCAP cells after 72 hrs by MTT assay; type: functional, cell-based; in short: as §1
DU-145 [11] = assay: Cytotoxicity against human DU145 cells after 72 hrs by MTT assay; type: functional, cell-based; conditions: DU-145, 72 h; in short: as §1
DU-145 [12] = assay: Cellular uptake in human DU145 cells after 1 hr by propidium iodide staining-based FACS analysis; type: ADME, cell-based; conditions: du-145, 1 h
In short: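 FITC-βAla-labelled peptides at 10 μM were given to DU145 cells for 1 h in serum-free RPMI. Cells were collected, then washed twice with 0.05% trypsin (5 min, 37 °C) to strip membrane-bound peptide. Propidium iodide (10 μg/mL, 2 min) excluded damaged cells. FACS read 10 000 events/sample as geometric mean fluorescence, against untreated-cell autofluorescence.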

Row | Structure (SMILES) | inhibition (INH) (LNCaP [1]) | inhibition (INH) (PC-3 [2]) | Ki (Furin) | cytotoxicity at 4 h, 100 µM [3] | Ki [4] | inhibition (INH) (DU-145 [5]) | half-life at 0.5 ug/uL [6] | Ki [7] | Stability (Plasma) | Ki [8] | IC50 (PC-3 [9]) | IC50 (LNCaP [10]) | IC50 (DU-145 [11]) | Drug uptake (DU-145 [12])
1 | CC(=O)N[C@H](CC(C)C)C(=O)N[C@H](CC(C)C)C(=O)N[C@H](CC(C)C)C(=O)N[C@H](CC(C)C)C(=O)N[C@@H](CCCNC(=N)N)C(=O)N[C@H](C(=O)N[C@@H](CCCCN)C(=O)N[C@@H](CCCNC(=N)N)C(N)=O)C(C)C | <50% | <50% | 7300 nM | < 5% | 14000 nM | <50% | – | – | – | – | – | – | – | –
2 | CC(=O)N[C@@H](CC(C)C)C(=O)N[C@@H](CC(C)C)C(=O)N[C@@H](CC(C)C)C(=O)N[C@@H](CC(C)C)C(=O)N[C@@H](CCCN=C(N)N)C(=O)N[C@H](C(=O)N[C@@H](CCCCN)C(=O)NCc1ccc(C(=N)N)cc1)C(C)C (Ac-LLLLRVK-{NH(4-amidinobenzyl)}) | – | – | 4.3 nM | < 5% | 3.1 nM | – | 12 h | 0.24 nM | Unstable | 13.8 nM | – | – | – | –
3 | CC(=O)N[C@H](CC(C)C)C(=O)N[C@@H](CC(C)C)C(=O)N[C@@H](CC(C)C)C(=O)N[C@@H](CC(C)C)C(=O)N[C@@H](CCCN=C(N)N)C(=O)N[C@H](C(=O)N[C@@H](CCCCN)C(=O)N[C@@H](CCCN=C(N)N)C(N)=O)C(C)C | – | – | 760 nM | < 5% | 24 nM | – | 8.6 h | – | Unstable | – | 190000 nM | 150000 nM | 70000 nM | Active
4 | CCCC[C@H](NC(=O)[C@H](CC(C)C)NC(=O)[C@H](CC(C)C)NC(C)=O)C(=O)N[C@@H](CC(C)C)C(=O)N[C@@H](CCCNC(=N)N)C(=O)N[C@H](C(=O)N[C@@H](CCCCN)C(=O)N[C@@H](CCCNC(=N)N)C(N)=O)C(C)C (Ac-LL[Nle]LRVKR-NH2) | <50% | <50% | 1980 nM | < 5% | 385 nM | – | – | – | – | – | – | – | 190000 nM | –
5 | CC(=O)N[C@@H](CC(C)C)C(=O)N[C@@H](CC(C)C)C(=O)N[C@@H](CC(C)C)C(=O)N[C@@H](CC(C)C)C(=O)N[C@@H](CCCNC(=N)N)C(=O)N[C@H](C(=O)N[C@@H](CCCCN)C(=O)N[C@@H](CCCNC(=N)N)C(N)=O)C(C)C | – | <50% | – | < 5% | 20 nM | – | 5.1 h | – | Unstable | – | – | – | – | Active
6 | CCCC[C@@H](NC(C)=O)C(=O)N[C@@H](CC(C)C)C(=O)N[C@@H](CC(C)C)C(=O)N[C@@H](CC(C)C)C(=O)N[C@@H](CCCNC(=N)N)C(=O)N[C@H](C(=O)N[C@@H](CCCCN)C(=O)N[C@@H](CCCNC(=N)N)C(N)=O)C(C)C | – | – | 800 nM | < 5% | 25 nM | – | 7.1 h | – | – | – | 150000 nM | 90000 nM | 80000 nM | –
